Measurements from different studies.
Lines come from different studies, so protocols differ.
BRAF V600E: Serine/threonine-protein kinase B-raf (BRAF, Homo sapiens, UniProt P15056, V600E)
BRAF: Serine/threonine-protein kinase B-raf (BRAF, Homo sapiens, UniProt P15056)

CN1CCN(C(=O)c2ccc(NC(=O)Nc3ccc(N(C)c4ccnc(Nc5ccc(CS(C)(=O)=O)cc5)n4)cc3)cc2)CC1  remaining binding (BRAF V600E; binding; 1 µM): 85%
CO[C@@H]1[C@H](N(C)C(=O)c2ccccc2)C[C@H]2O[C@]1(C)n1c3ccccc3c3c4c(c5c6ccccc6n2c5c31)C(=O)NC4  inhibition (BRAF V600E; enzyme activity, inhibitor; 1 µM): 0%
Cc1cc(O)c(-c2ccc([C@@H](C)CN(C)C)cc2)c2c1[nH]c(=O)c1sccc12  inhibition (BRAF V600E; cell-free assay, inhibitor; 0.1 µM, lysate): -5.15%
C=CC(=O)N1CCC([C@@H]2CCNc3c(C(N)=O)c(-c4ccc(Oc5ccccc5)cc4)nn32)CC1  inhibition (BRAF; enzyme activity, inhibitor; 1 µM): 0%
C[C@H]1CC[C@H](n2c3cnccc3c3cnc(Nc4ccc5c(n4)CCN(C(=O)CO)C5)nc32)CC1  remaining signal (BRAF V600E; cell-free assay; 1 µM): 82%
CC#CC(=O)N1CCC[C@H]1c1nc(-c2ccc(C(=O)Nc3ccccn3)cc2)c2c(N)nccn12  inhibition (BRAF; enzyme activity, inhibitor; 1 µM): 43%
Cc1ccc(NC(=O)c2ccnc(C(F)(F)F)c2)cc1-c1cc(OCCO)nc(N2CCOCC2)c1  remaining binding (BRAF; binding, competition with immobilised ligand; 1 µM): 0.4%
CCCCC(=O)Nc1ccc(-c2ccc3ncn(CCC)c(=O)c3c2)cn1  remaining binding (BRAF V600E; binding, competition with immobilised ligand; 0.5 µM): 95%
COc1ccc2[nH]c3c4[nH]c5ccc(OC)cc5c4c4c(c3c2c1)C(=O)NC4=O  remaining binding (BRAF; binding, competition with immobilised ligand; 1 µM): 86%
C=CC(=O)N1CCC[C@@H](n2nc(-c3ccc(Oc4ccccc4)cc3)c3c(N)ncnc32)C1  inhibition (BRAF V600E; enzyme activity, inhibitor; 1 µM): 61%
C1=C/COCc2cc(ccc2OCCN2CCCC2)Nc2nccc(n2)-c2cccc(c2)COC/1  remaining binding (BRAF; binding; 0.1 µM): 94%
COc1ccc2oc(-c3ccc4nc(N)oc4c3)c/c(=N\c3ccccc3NC(=O)CCN)c2c1  remaining binding (BRAF; binding; 1 µM): 98%
Cc1cc2c(C(N)=O)c(N)n(-c3c(C)ccc(O)c3C)c2nc1C  inhibition (BRAF; enzyme activity, inhibitor, ADP detection; 3.333 µM): 101%
N#Cc1ccc(NC(=O)Nc2ccccc2)cc1  remaining binding (BRAF V600E; cell-free assay, competition with immobilised ligand; 25 µM): 100%
